Assay results pooled from the literature.
Each line is one published result; the experiments were not run side by side.
Target: SRSF protein kinase 3 (SRPK3, Homo sapiens, UniProt Q9UPE1)

SMILES	read-out	technique	concentration	remaining binding [%]
FC(F)(F)Oc1cccc(-c2cnc3ccc(-c4ccncc4)nn23)c1	binding	competition with immobilised ligand	5 µM	41
F[C@@H]1CCN(c2nccc(-c3cnn4ncccc34)n2)C1	binding		1 µM	100
CC(=O)N1CCC(c2ccc(C(=O)NC3=NCCN3)cc2C(F)(F)F)CC1	cell-free assay	competition with immobilised ligand	1 µM	100
Nc1ncc2c(n1)-c1c([nH]c3ccc(C#CC4CC4)cc13)CCCC2	binding	competition with immobilised ligand	1 µM	90
CCCOc1ccc([C@@H]2[C@@H](C(=O)O)[C@H](c3ccc4c(c3)OCO4)CN2CC(=O)Nc2c(CC)cccc2CC)cc1	cell-free assay	competition with immobilised ligand	1 µM	93
CNC(=O)[C@@H]1CC[C@@H](n2c(-c3ccc4cnccc4c3)nc3ccc(C(=O)NCc4cccc(C(N)=O)c4)cc32)C1	binding	competition with immobilised ligand	1 µM	92
O=C(NCCCN1CCOCC1)c1ccc(Nc2nccc(-c3cc4ccccc4s3)n2)cc1	binding	competition with immobilised ligand	1 µM	99
CN(CCCC(F)(F)F)c1nccc(-c2cnn3ncccc23)n1	binding		1 µM	100
O=C(c1ccc(Nc2nccc(-c3cc4ccccc4s3)n2)cc1)N1CCC(N2CCCC2)CC1	binding	competition with immobilised ligand	1 µM	100
C[C@H](NC(=O)c1cnc2n1[C@](C)(Cc1ccc(C#N)cc1)C(=O)N2c1cc(Cl)c(F)c(Cl)c1)C(=O)NC1(c2ccccn2)CC1	cell-free assay	competition with immobilised ligand	1 µM	100
c1cnn2ncc(-c3ccnc(N4CCC45COC5)n3)c2c1	binding		1 µM	66
O=C(Nc1c[nH]nc1C(=O)NC1CCNCC1)c1cc(F)cc(F)c1	binding	competition with immobilised ligand	1 µM	88
C=CC(=O)N1CCC(C(=O)NCC(=O)N2CCN(c3nc(-c4cnc(N)nc4C(F)F)nc(N4CCOCC4)n3)CC2)CC1	binding	competition with immobilised ligand	1 µM	99
COc1ncc2cc3ccccc3nc2c1C#N	cell-free assay	competition with immobilised ligand	5 µM	98
CCCCN(CCCC)C(=O)CN1C[C@@H](c2cc(OC)c3c(c2)OCO3)[C@H](C(=O)O)[C@H]1CC(C)(C)CCC	cell-free assay	competition with immobilised ligand	1 µM	100
CCN1CCN(Cc2ccc(C(=O)Nc3ccc(C)c(Oc4ccc5c(c4)CC(=O)N5)c3)cc2C(F)(F)F)CC1	binding	competition with immobilised ligand	1 µM	99
Cc1c(NC(=O)c2cc(C(N)=O)nc3cc(F)ccc23)c(C(F)(F)F)nn1Cc1ccc(C#N)cc1	cell-free assay	competition with immobilised ligand	1 µM	100
C[C@@H](c1ccc(-n2cnc3c(N)ncnc32)cc1)N1CCc2nn(C)c(Cc3ccccc3)c2C1=O	binding	competition with immobilised ligand	0.1 µM	76
COc1ccnn2ncc(-c3ccnc(N(C)C)n3)c12	binding		1 µM	67
C[C@@H]1CN(c2ccc3ncc(-c4ccc5[nH]nc(C6CC6)c5c4)n3n2)C[C@H](C)O1	binding	competition with immobilised ligand	0.5 µM	85
CCC(=N\O)/C(C)=C/c1ccc(F)cc1	cell-free assay	competition with immobilised ligand	1 µM	91
C[C@@H]1CCN(c2nccc(-c3cnn4ncccc34)n2)C1	binding		1 µM	55
CS(=O)(=O)N1CCCC(NC(=O)[C@H](CCC2CCCCC2)NC(=O)c2ccc(CNC(=O)c3cnc4ccccn34)cc2)C1 (stereo partly drawn)	cell-free assay	competition with immobilised ligand	0.1 µM	100
N[C@H]1CCN(c2nccc(-c3cnn4ncccc34)n2)C1	binding		1 µM	66
